Measured values taken from ChEMBL document CHEMBL1127605, “Synthesis of naphthalenesulfonic acid small molecules as selective inhibitors of the DNA polymerase and ribonuclease H activities of HIV-1 reverse transcriptase” (J Med Chem, 1994).

Assays:
[1] = target: Human immunodeficiency virus type 1 reverse transcriptase (Human immunodeficiency virus 1) (UniProt Q72547); experiment: Inhibition of DNA polymerase activity of HIV-1 reverse transcriptase (at 50 uM)
In short: (§1)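 Recombinant HIV-1 RT (BH-10 proviral clone, E. coli-expressed, purified to homogeneity, ~66 kDa) preincubated 5 min at 30 °C with test compound (50 μM for DNA polymerase, 200 μM for RNase H); reaction started with substrate, 30 min at 37 °C; residual activity expressed relative to initial linear rate without drug.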

[2] = target: Human immunodeficiency virus type 1 reverse transcriptase (Human immunodeficiency virus 1) (UniProt Q72547); experiment: Inhibition of Ribonuclease H activity of HIV-1 reverse transcriptase (at 200 uM); in short: as §1
MT4 [3] = experiment: 50% cytotoxic concentration was determined on HIV-1 (HTLV-IIIB) in MT-4 cells; assay type: functional; conditions: Homo sapiens
MT4 [4] = experiment: 50% effective antiviral concentration was determined on HIV-1 (HTLV-IIIB) in MT-4 cells; assay type: functional, cell-based; conditions: Homo sapiens
[5] = target: Human immunodeficiency virus type 1 reverse transcriptase (Human immunodeficiency virus 1, UniProt Q72547); experiment: The 50% inhibitory concentration was measured as inhibition of Ribonuclease H activity of reverse transcriptase

SMILES | Initial activity [1] [%] | Initial activity [2] [%] | IC50 [5] [µM] | CC50 (MT4 [3]) [µM] | EC50 (MT4 [4]) [µM]
O=S(=O)(O)c1cccc2ccc(OS(=O)(=O)c3cccc4c(S(=O)(=O)Oc5ccc6cccc(S(=O)(=O)O)c6c5)cccc34)cc12 | 25 | 17 |  |  | 
O=C(O)c1cc(NS(=O)(=O)c2cccc3c(S(=O)(=O)Nc4cc(C(=O)O)c(O)c(S(=O)(=O)O)c4)cccc23)cc(S(=O)(=O)O)c1O | 46 | 75 |  |  | 
O=C(CCCCCCCCC(=O)Nc1cc(S(=O)(=O)O)cc2cc(S(=O)(=O)O)cc(O)c12)Nc1cc(S(=O)(=O)O)cc2cc(S(=O)(=O)O)cc(O)c12 | 0 | 30 |  |  | 
O=S(=O)(O)c1cc(S(=O)(=O)O)c2cc(NS(=O)(=O)c3ccc(-c4ccc(S(=O)(=O)Nc5ccc6cc(S(=O)(=O)O)cc(S(=O)(=O)O)c6c5)cc4)cc3)ccc2c1 | 0.9 | 28 |  |  | 
Cc1cc(C)c(S(=O)(=O)Nc2cc(C(=O)O)c(O)c(S(=O)(=O)O)c2)c(C)c1S(=O)(=O)Nc1cc(C(=O)O)c(O)c(S(=O)(=O)O)c1 | 2 | 32 |  |  | 
O=S(=O)(O)c1cccc2ccc(OS(=O)(=O)c3ccc(-c4ccc(S(=O)(=O)Oc5ccc6cccc(S(=O)(=O)O)c6c5)cc4)cc3)cc12 | 0 | 48 |  |  | 
Cc1cc(C)c(S(=O)(=O)Oc2ccc3cccc(S(=O)(=O)O)c3c2)c(C)c1S(=O)(=O)Oc1ccc2cccc(S(=O)(=O)O)c2c1 | 13 | 23 |  | 228 | 42
O=S(=O)(O)c1ccc2c(OS(=O)(=O)c3cccc4c(S(=O)(=O)Oc5cc(S(=O)(=O)O)cc6cc(S(=O)(=O)O)ccc56)cccc34)cc(S(=O)(=O)O)cc2c1 | 0 | 43 | 215 | 322 | 39
O=C(Nc1ccc(S(=O)(=O)O)c2cccc(S(=O)(=O)O)c12)c1ccc(C(=O)Nc2ccc(S(=O)(=O)O)c3cccc(S(=O)(=O)O)c23)cc1 | 90 | 92 |  |  | 
O=C(Oc1cc(S(=O)(=O)O)cc2cc(S(=O)(=O)O)ccc12)c1ccc(-c2ccc(C(=O)Oc3cc(S(=O)(=O)O)cc4cc(S(=O)(=O)O)ccc34)cc2)cc1 | 0.2 | 0 | 14.4 | > 500 | 81.5
CC(C)CCCC(C)C1CCC2C3CC=C4CC(OC(=O)Nc5cc(S(=O)(=O)O)cc6cc(S(=O)(=O)O)cc(O)c56)CC[C@]4(C)C3CC[C@]12C (stereo not given in full) | 0 | 0 |  | > 500 | > 500
O=S(=O)(O)c1cc(S(=O)(=O)O)c2cc(NS(=O)(=O)c3cccc4c(S(=O)(=O)Nc5ccc6cc(S(=O)(=O)O)cc(S(=O)(=O)O)c6c5)cccc34)ccc2c1 | 16 | 51 |  |  | 

Second part, led by results:

Initial activity [1] [%] | Initial activity [2] [%] | IC50 [5] [µM] | SMILES | CC50 (MT4 [3]) [µM] | EC50 (MT4 [4]) [µM]
100 | 100 |  | Nc1ccc(S(=O)(=O)O)c2cccc(S(=O)(=O)O)c12 |  | 
100 | 84 |  | O=C(CCCCCCC(=O)Nc1ccc(S(=O)(=O)O)c2cccc(S(=O)(=O)O)c12)Nc1ccc(S(=O)(=O)O)c2cccc(S(=O)(=O)O)c12 |  | 
100 | 32 |  | O=C(CCCCCCCCCCC(=O)Nc1ccc(S(=O)(=O)O)c2ccccc12)Nc1ccc(S(=O)(=O)O)c2ccccc12 | > 500 | 260
0 | 27 |  | CCCCCCCCCCCCCCCC(=O)Oc1cc(S(=O)(=O)O)cc2cc(S(=O)(=O)O)cc(OC(=O)CCCCCCCCCCCCCCC)c12 |  | 
0.16 | 2.8 | 27.5 | CCCCCCCCCCCCCCCC(=O)Nc1ccc(S(=O)(=O)O)c2cccc(S(=O)(=O)O)c12 | 225 | 100
6.5 | 7.5 |  | CCCCCCCCCCCCCCCC(=O)Oc1cc(S(=O)(=O)O)c2ccccc2c1N | 38 | > 38
0.03 | 5.3 |  | CCCCCCCCCCCCCCCC(=O)Nc1c(OC(=O)CCCCCCCCCCCCCCC)cc(S(=O)(=O)O)c2ccccc12 | 41 | > 41
100 | 98 |  | CCCCCCCCCCCCCCCC(=O)Nc1ccc(S(=O)(=O)O)c2ccccc12 | 47 | > 47
94 | 70 |  | O=C(CCCCCCCCC(=O)Nc1ccc(S(=O)(=O)O)c2ccccc12)Nc1ccc(S(=O)(=O)O)c2ccccc12 |  | 
90 | 59 |  | O=C(CCCCCCC(=O)Nc1ccc(S(=O)(=O)O)c2ccccc12)Nc1ccc(S(=O)(=O)O)c2ccccc12 |  | 
13 | 16 |  | O=C(CCCCCCCCCCC(=O)Nc1ccc(S(=O)(=O)O)c2cccc(S(=O)(=O)O)c12)Nc1ccc(S(=O)(=O)O)c2cccc(S(=O)(=O)O)c12 |  | 
100 | 88 |  | Nc1ccc(S(=O)(=O)O)c2ccccc12 |  | 
0.2 | 68 |  | CCCCCCCCCCCCCCCc1nc2c(cc(S(=O)(=O)O)c3ccccc32)o1 | 42 | > 42
0.02 | 3 | 47.6 | CCCCCCCCCCCCCCCC(=O)Nc1c(O)cc(S(=O)(=O)O)c2ccccc12 | 21 | > 21
54 | 57 |  | O=C(CCCCCCCCC(=O)Nc1ccc(S(=O)(=O)O)c2cccc(S(=O)(=O)O)c12)Nc1ccc(S(=O)(=O)O)c2cccc(S(=O)(=O)O)c12 |  | 
